Active and inactive are the calls of the source. The rule behind the calls is not given here.
Legend:
Mus musculus [1] = assay: Teratogenic effect in SWV mouse assessed as live fetuses at 172 mg/kg, ip administered on morning of day 8 of gestation; type: toxicity, organism-based; design: dose 172 mg/kg, route intraperitoneal; details: in vivo
In short: (§1)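 Two-month-old nulligravid SWV females were mated overnight and checked for vaginal plugs the next morning; gestation onset was set at 10 p.m. the previous night. On gestation day 8.5, each dam received a single ip injection (0.55-2.7 mmol/kg range) or vehicle (25% aqueous Cremophor EL) at 10 μL/g body weight. Litters were scored for implants, resorptions, live and dead fetuses, and fetuses with neural tube defects.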

Mus musculus [2] = assay: Anticonvulsant activity in CF1 albino mouse assessed as inhibition of subcutaneous pentylenetetrazole-induced seizures at 300 mg/kg, ip after 0.5 hrs; type: functional, organism-based; design: dose 300 mg/kg
In short: (§2)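 Adult male CF no. 1 albino mice (18-25 g) dosed ip with compound suspended in 0.5% methylcellulose (0.01 mL/g). Convulsant: pentylenetetrazol dissolved in 0.9% saline as a 0.85% solution for mice, given subcutaneously.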

Mus musculus [3] = assay: Teratogenic effect in SWV mouse assessed as fetuses with neural tube deffects at 172 mg/kg, ip administered on morning of day 8 of gestation; type: toxicity, organism-based; design: dose 172 mg/kg, route intraperitoneal; details: in vivo; in short: as §1
Mus musculus [4] = assay: Neurotoxicity in CF1 albino mouse assessed as motor impairment at 30 mg/kg, ip after 0.5 hrs; type: toxicity, organism-based; design: dose 30 mg/kg, route intraperitoneal; details: in vivo
Mus musculus [5] = assay: Neurotoxicity in CF1 albino mouse assessed as motor impairment at 100 mg/kg, ip after 4 hrs; type: toxicity, organism-based; design: dose 100 mg/kg, route intraperitoneal; details: in vivo
Mus musculus [6] = assay: Teratogenic effect in SWV mouse assessed as fetuses with neural tube deffects at 562 mg/kg, ip administered on morning of day 8 of gestation; type: toxicity, organism-based; design: dose 562 mg/kg, route intraperitoneal; details: in vivo; in short: as §1
Mus musculus [7] = assay: Anticonvulsant activity in CF1 albino mouse assessed as inhibition of maximal electroshock-induced seizures at 300 mg/kg, ip after 4 hrs; type: functional, organism-based; design: dose 300 mg/kg
In short: (§3)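 Test compounds suspended in 0.5% methylcellulose and given ip to adult male CF no. 1 albino mice (18-25 g) at 0.01 mL/g body weight before maximal electroshock challenge.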

Mus musculus [8] = assay: Neurotoxicity in CF1 albino mouse assessed as motor impairment at 30 mg/kg, ip after 4 hrs; type: toxicity, organism-based; design: dose 30 mg/kg, route intraperitoneal; details: in vivo
Mus musculus [9] = assay: Anticonvulsant activity in CF1 albino mouse assessed as inhibition of subcutaneous pentylenetetrazole-induced seizures at 300 mg/kg, ip after 4 hrs; type: functional, organism-based; design: dose 300 mg/kg; in short: as §2
Mus musculus [10] = assay: Teratogenic effect in SWV mouse assessed as fetuses with neural tube deffects at 340 mg/kg, ip administered on morning of day 8 of gestation; type: toxicity, organism-based; design: dose 340 mg/kg, route intraperitoneal; details: in vivo; in short: as §1
Mus musculus [11] = assay: Anticonvulsant activity in CF1 albino mouse assessed as inhibition of subcutaneous pentylenetetrazole-induced seizures at 30 mg/kg, ip after 4 hrs; type: functional, organism-based; design: dose 30 mg/kg; in short: as §2
Mus musculus [12] = assay: Neurotoxicity in CF1 albino mouse assessed as motor impairment at 300 mg/kg, ip after 4 hrs; type: toxicity, organism-based; design: dose 300 mg/kg, route intraperitoneal; details: in vivo
Mus musculus [13] = assay: Anticonvulsant activity in CF1 albino mouse assessed as inhibition of subcutaneous pentylenetetrazole-induced seizures at 100 mg/kg, ip after 0.5 hrs; type: functional, organism-based; design: dose 100 mg/kg; in short: as §2
Mus musculus [14] = assay: Teratogenic effect in SWV mouse assessed as resorptions at 172 mg/kg, ip administered on morning of day 8 of gestation; type: toxicity, organism-based; design: dose 172 mg/kg, route intraperitoneal; details: in vivo
In short: (§4)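 SWV inbred mice: two-month-old nulligravid females mated overnight with males and checked for vaginal plugs next morning; gestation onset taken as 10 p.m. the previous night. On gestation day 8.5 each dam got one ip injection, 0.55–2.7 mmol/kg, in 25% aqueous Cremophor EL (vehicle controls dosed alike), 10 μL/g body weight. Litters and implants tallied; resorptions and live fetuses reported as counts with percentages.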

Rattus norvegicus [15] = assay: Anticonvulsant activity in Sprague-Dawley rat assessed as inhibition of maximal electroshock-induced seizures at 30 mg/kg, po after 15 mins
Rattus norvegicus [16] = assay: Anticonvulsant activity in po dosed rat assessed as inhibition of maximal electroshock-induced seizures
Mus musculus [17] = assay: Anticonvulsant activity in CF1 albino mouse assessed as inhibition of maximal electroshock-induced seizures at 30 mg/kg, ip after 0.5 hrs; type: functional, organism-based; design: dose 30 mg/kg; in short: as §3
Mus musculus [18] = assay: Teratogenic effect in SWV mouse assessed as live fetuses at 562 mg/kg, ip administered on morning of day 8 of gestation; type: toxicity, organism-based; design: dose 562 mg/kg, route intraperitoneal; details: in vivo; in short: as §4
Mus musculus [19] = assay: Anticonvulsant activity in CF1 albino mouse assessed as inhibition of maximal electroshock-induced seizures at 30 mg/kg, ip after 4 hrs; type: functional, organism-based; design: dose 30 mg/kg; in short: as §3
Rattus norvegicus [20] = assay: Neurotoxicity in Sprague-Dawley rat assessed as motor impairment at 30 mg/kg, po after 0.25 to 4 hrs; details: in vivo
Mus musculus [21] = assay: Neurotoxicity in CF1 albino mouse assessed as motor impairment at 100 mg/kg, ip after 0.5 hrs; type: toxicity, organism-based; design: dose 100 mg/kg, route intraperitoneal; details: in vivo
Mus musculus [22] = assay: Anticonvulsant activity in CF1 albino mouse assessed as inhibition of subcutaneous pentylenetetrazole-induced seizures at 30 mg/kg, ip after 0.5 hrs; type: functional, organism-based; design: dose 30 mg/kg; in short: as §2
Mus musculus [23] = assay: Anticonvulsant activity in CF1 albino mouse assessed as inhibition of subcutaneous pentylenetetrazole-induced seizures at 100 mg/kg, ip after 4 hrs; type: functional, organism-based; design: dose 100 mg/kg; in short: as §2
Mus musculus [24] = assay: Neurotoxicity in CF1 albino mouse assessed as motor impairment at 300 mg/kg, ip after 0.5 hrs; type: toxicity, organism-based; design: dose 300 mg/kg, route intraperitoneal; details: in vivo
Mus musculus [25] = assay: Teratogenic effect in SWV mouse assessed as resorptions at 340 mg/kg, ip administered on morning of day 8 of gestation; type: toxicity, organism-based; design: dose 340 mg/kg, route intraperitoneal; details: in vivo; in short: as §4
Rattus norvegicus [26] = species: Rattus norvegicus; assay: Protective index, ratio of TD50 for rat to ED50 for maximal electroshock-induced rat seizure model
Mus musculus [27] = assay: Teratogenic effect in SWV mouse assessed as live fetuses at 340 mg/kg, ip administered on morning of day 8 of gestation; type: toxicity, organism-based; design: dose 340 mg/kg, route intraperitoneal; details: in vivo; in short: as §4
Mus musculus [28] = assay: Teratogenic effect in SWV mouse assessed as resorptions at 562 mg/kg, ip administered on morning of day 8 of gestation; type: toxicity, organism-based; design: dose 562 mg/kg, route intraperitoneal; details: in vivo; in short: as §4
Mus musculus [29] = assay: Anticonvulsant activity in CF1 albino mouse assessed as inhibition of maximal electroshock-induced seizures at 300 mg/kg, ip after 0.5 hrs; type: functional, organism-based; design: dose 300 mg/kg; in short: as §3
Mus musculus [30] = assay: Teratogenic effect in SWV mouse assessed as resorptions at 325 mg/kg, ip administered on morning of day 8 of gestation; type: toxicity, organism-based; design: dose 325 mg/kg, route intraperitoneal; details: in vivo
Mus musculus [31] = assay: Anticonvulsant activity in CF1 albino mouse assessed as inhibition of maximal electroshock-induced seizures at 100 mg/kg, ip after 0.5 hrs; type: functional, organism-based; design: dose 100 mg/kg; in short: as §3
Mus musculus [32] = assay: Teratogenic effect in SWV mouse assessed as live fetuses at 325 mg/kg, ip administered on morning of day 8 of gestation; type: toxicity, organism-based; design: dose 325 mg/kg, route intraperitoneal; details: in vivo
Mus musculus [33] = assay: Teratogenic effect in SWV mouse assessed as live fetuses at 537 mg/kg, ip administered on morning of day 8 of gestation; type: toxicity, organism-based; design: dose 537 mg/kg, route intraperitoneal; details: in vivo
Mus musculus [34] = assay: Teratogenic effect in SWV mouse assessed as live fetuses at 164 mg/kg, ip administered on morning of day 8 of gestation; type: toxicity, organism-based; design: dose 164 mg/kg, route intraperitoneal; details: in vivo
Mus musculus [35] = assay: Teratogenic effect in SWV mouse assessed as fetuses with neural tube deffects at 325 mg/kg, ip administered on morning of day 8 of gestation; type: toxicity, organism-based; design: dose 325 mg/kg, route intraperitoneal; details: in vivo
Mus musculus [36] = assay: Teratogenic effect in SWV mouse assessed as resorptions at 164 mg/kg, ip administered on morning of day 8 of gestation; type: toxicity, organism-based; design: dose 164 mg/kg, route intraperitoneal; details: in vivo
Mus musculus [37] = assay: Teratogenic effect in SWV mouse assessed as resorptions at 805 mg/kg, ip administered on morning of day 8 of gestation; type: toxicity, organism-based; design: dose 805 mg/kg, route intraperitoneal; details: in vivo
Mus musculus [38] = assay: Teratogenic effect in SWV mouse assessed as fetuses with neural tube deffects at 164 mg/kg, ip administered on morning of day 8 of gestation; type: toxicity, organism-based; design: dose 164 mg/kg, route intraperitoneal; details: in vivo
Mus musculus [39] = assay: Teratogenic effect in SWV mouse assessed as fetuses with neural tube deffects at 537 mg/kg, ip administered on morning of day 8 of gestation; type: toxicity, organism-based; design: dose 537 mg/kg, route intraperitoneal; details: in vivo
Mus musculus [40] = assay: Teratogenic effect in SWV mouse assessed as resorptions at 537 mg/kg, ip administered on morning of day 8 of gestation; type: toxicity, organism-based; design: dose 537 mg/kg, route intraperitoneal; details: in vivo

`CCCC(C(=O)Nc1ccc(S(N)(=O)=O)cc1)C(C)CC` (configuration not stated) was tested, and the Activity (Mus musculus [1]) was 88%, the Activity (Mus musculus [2]) was “inactive” and the Activity (Mus musculus [3]) was 7.8%. For the same molecule, the Activity (Mus musculus [4]) was “Non-toxic”, the Activity (Mus musculus [5]) was “Non-toxic” and the Activity (Mus musculus [6]) was 7.1%. For the same molecule, the Activity (Mus musculus [7]) was “Active”, the Activity (Mus musculus [8]) was “Non-toxic” and the Activity (Mus musculus [9]) was “inactive”. For the same molecule, the Activity (Mus musculus [10]) was 5%, the Activity (Mus musculus [11]) was “inactive” and the Activity (Mus musculus [12]) was “Non-toxic”. The Activity (Mus musculus [13]) was “inactive”, the Activity (Mus musculus [14]) was 12% and the Activity (Rattus norvegicus [15]) was “inactive”. For the same molecule, the ED50 (Rattus norvegicus [16]) was 35.8 mg/kg, the Activity (Mus musculus [17]) was “inactive” and the Activity (Mus musculus [18]) was 50%. The Activity (Mus musculus [19]) was “inactive”, the Activity (Rattus norvegicus [20]) was “Non-toxic” and the Activity (Mus musculus [21]) was “Non-toxic”. The Activity (Mus musculus [22]) was “inactive”, the Activity (Mus musculus [23]) was “inactive” and the Activity (Mus musculus [24]) was “Non-toxic”. For the same molecule, the Activity (Mus musculus [25]) was 33.3%, the “Ratio TD50/ED50” value (Rattus norvegicus [26]) was >13.9 and the Activity (Mus musculus [27]) was 66.7%. For the same molecule, the Activity (Mus musculus [28]) was 50% and the Activity (Mus musculus [29]) was “Active”.
With `CCC(CC(C)C)C(=O)Nc1ccc(S(N)(=O)=O)cc1` (configuration not stated) the Activity (Mus musculus [2]) was “inactive”, the Activity (Mus musculus [4]) was “Non-toxic” and the Activity (Mus musculus [30]) was 49.6%. For the same molecule, the Activity (Mus musculus [31]) was “inactive”, the Activity (Mus musculus [5]) was “Non-toxic” and the Activity (Mus musculus [32]) was 50.4%. The Activity (Mus musculus [7]) was “Active”, the Activity (Mus musculus [8]) was “Non-toxic” and the Activity (Mus musculus [9]) was “inactive”. For the same molecule, the Activity (Mus musculus [11]) was “inactive”, the Activity (Mus musculus [12]) was “Non-toxic” and the Activity (Mus musculus [13]) was “inactive”. The Activity (Mus musculus [33]) was 3.8%, the Activity (Mus musculus [34]) was 95.4% and the Activity (Mus musculus [17]) was “inactive”. The Activity (Mus musculus [19]) was “inactive”, the Activity (Rattus norvegicus [20]) was “Non-toxic” and the Activity (Mus musculus [21]) was “Non-toxic”. The Activity (Mus musculus [22]) was “inactive”, the Activity (Mus musculus [35]) was 22.7% and the Activity (Mus musculus [36]) was 6.6%. The Activity (Mus musculus [23]) was “inactive”, the Activity (Mus musculus [37]) was 100% and the Activity (Mus musculus [24]) was “Non-toxic”. For the same molecule, the Activity (Mus musculus [38]) was 0.9%, the Activity (Mus musculus [39]) was 50% and the Activity (Mus musculus [29]) was “inactive”. It also gave an Activity (Mus musculus [40]) of 96.2%.

Source: ChEMBL document CHEMBL1155468, “Syntheses and evaluation of anticonvulsant profile and teratogenicity of novel amide derivatives of branched aliphatic carboxylic acids with 4-aminobenzensulfonamide” (J Med Chem, 2010)
